Screening data: PubChem, several laboratories
Jurkat viability: cytotoxicity toward Jurkat T cells, primary screen, cytotoxicity control, cell-based, Jurkat E6.1, 60K MLSMR library; Jurkat E6.1 viability, ATP luminescence, 48 h; inhibition, % at 4 µM; 56,000 compounds, 1.2% hits; AID 463, 2006;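 active means inhibition above the mean inhibition of all tested compounds plus 3 SD, cut at about 28% in these data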
DAT uptake mod: changed hDAT dopamine uptake under cocaine IC80, either direction, primary screen, cocaine antagonist project, cell-based, LLC-PK1 hDAT, [14C]-dopamine uptake, MLSMR; AID 449768, 2010; LLC-PK1 hDAT cells, [14C]-dopamine uptake with cocaine IC80; actives deviate in either direction; Sodium-dependent dopamine transporter (Homo sapiens), Q01959; B-score at 10 µM; 110,000 compounds, 1.3% hits;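 active means Z score or B-score, a plate-position-corrected score, falls beyond the plate's 99.7% confidence bounds, in either direction; inactive means both scores lie inside the 99.7% bounds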
M1 agonist: M1 muscarinic receptor agonists, primary screen, CHO-M1 cells, Fluo-4 calcium, agonist mode. Muscarinic acetylcholine receptor M1. Fluo-4 calcium fluorescence; stronger effect = higher value. B-score at 10 µM. 64,000 compounds, 3% hits. AID 626, 2007;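 active means fluorescence rise, raw or as B-score row- and column-corrected plate score, outside the 99.7% band of its plate's samples, either direction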
HEK293 NFkB inh: inhibitors of PMA/ionomycin-induced NF-kB reporter, primary screen, antigen receptor NF-kB inhibitor project, cell-based, HEK-293 luciferase reporter, luminescence; HEK-293 NF-kB luciferase reporter; inhibition, % at 3 µM; 62,000 compounds, 0.21% hits;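 active means inhibition above the mean of all tested compounds plus 3 SD, cut at about 40% in these data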
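Timing: 1 h pretreatment, 16 h stimulation, 37 °C; system: HEK-293 cells with stable firefly luciferase reporter driven by four HIV NF-kB elements; doses: 3 µM once, 0.30% DMSO; measured by: luciferase luminescence; control set: DMSO and 10 µM reference inhibitor; repeats: single test; reagent: PMA plus ionomycin mix as NF-kB-activating stimulus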
M1 antagonist: antagonists of rat M1 muscarinic receptor; Muscarinic acetylcholine receptor M1 (Rattus norvegicus), P08482; CHO-M1 cells, Fluo-4 calcium, ACh EC80 antagonist mode; stronger effect = lower value; B-score at 10 µM; 64,000 compounds, 3.4% hits; AID 628, 2007;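 active means calcium fluorescence response, raw or row-and-column corrected B-score, differing from the plate sample mean either way at a set confidence level, mostly lower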
D1 allo mod: D1 CRE-luciferase signal change, two-sided – cell-based, HEK293 D1, dopamine EC30, D1 allosteric modulator project, primary screen | D(1A) dopamine receptor (Homo sapiens), P21728 | dopamine EC30 potentiation; actives deviate in either direction | B-score at 10 µM | 58,000 compounds, 5.9% hits;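 active means luminescence count or its row- and column-corrected plate score outside the 99.7% band of the plate's sample wells, on either side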
M1 agonist conf: rat M1 muscarinic receptor agonists, confirmation, CHO-M1 cells, Fluo-4 calcium, duplicate retest; shares compounds with M1 agonist; Fluo-4 calcium fluorescence, agonist mode; actives lie on both sides; fluorescence change (max-min) at 10 µM; 1,700 compounds, 19% hits; AID 1488, 2009;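 active means fluorescence change differs from the solvent-only DMSO control mean at a set confidence level in both duplicate runs; inconclusive means differs from solvent-only control mean in just one of two runs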;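 further: an EC20 dose of acetylcholine follows compound addition during the same imaging run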
M4 agonist ctr: agonist activity at rat M4 receptor, confirmation, counter-screen for M1 allosteric modulator project, cell-based, agonist mode; shares compounds with M1 agonist; CHO M4/Gqi5 cells, Fluo-4 calcium fluorescence; actives lie on both sides; fluorescence change (max-min) at 10 µM; 1,700 compounds, 9% hits;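 active means fluorescence change differing from the plate's solvent-only control wells at 99.7% confidence in both duplicates, whether higher or lower; inconclusive means differs from solvent controls in only one of two duplicates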
Target sequence (P08485 whole entry, looked up): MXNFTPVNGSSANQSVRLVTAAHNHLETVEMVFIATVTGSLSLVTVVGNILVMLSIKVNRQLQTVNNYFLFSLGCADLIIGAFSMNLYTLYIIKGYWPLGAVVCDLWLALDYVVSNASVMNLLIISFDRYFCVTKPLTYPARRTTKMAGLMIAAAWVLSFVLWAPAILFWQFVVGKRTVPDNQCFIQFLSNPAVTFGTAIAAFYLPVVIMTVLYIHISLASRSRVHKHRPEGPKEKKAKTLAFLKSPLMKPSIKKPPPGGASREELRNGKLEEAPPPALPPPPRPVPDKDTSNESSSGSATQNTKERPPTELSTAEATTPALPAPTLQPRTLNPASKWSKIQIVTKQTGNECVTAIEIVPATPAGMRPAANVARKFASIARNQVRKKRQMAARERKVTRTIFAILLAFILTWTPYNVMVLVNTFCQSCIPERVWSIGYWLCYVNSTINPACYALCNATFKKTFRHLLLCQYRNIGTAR
A number is an active result; i = inactive; ? = inconclusive; nt = no result given. Only some compounds are listed: those with a hit (about 7.6% of all), similar ones and a draw of the others.

SMILES	Jurkat viability	DAT uptake mod	M1 agonist	HEK293 NFkB inh	M1 antagonist	D1 allo mod	M1 agonist conf	M4 agonist ctr
COc1ccc(OC)c(S(=O)(=O)N2CCC(C(=O)Nc3ccc(C)c(C)c3)CC2)c1	i	i	15	i	i	i	i	?
CCOC(=O)COC(=O)c1ccc(O)cc1	nt	i	i	i	i	i	nt	nt
CCN(CC)CCN1C(=O)C(=O)/C(=C(/O)c2ccncc2)C1c1ccccc1F (stereo not drawn)	i	i	35	i	i	i	i	?
CCOC(=O)N1CCN(C(=O)C(C)N(c2ccc(Oc3ccccc3)cc2)S(C)(=O)=O)CC1 (stereo not drawn)	i	i	3.6	i	i	i	i	i
N#Cc1ccc(CSc2nnc(NC(=O)CN3C(=O)C4CC=CCC4C3=O)s2)cc1 (stereo not drawn)	i	i	i	i	i	i	nt	nt
COC(=O)c1ccc(NC(=O)c2cnc3scc(C)n3c2=O)cc1	i	nt	i	i	i	i	nt	nt
Cc1nnc(SCCCn2c(N3CCN(c4ccccc4)CC3)nc3c2c(=O)[nH]c(=O)n3C)s1	i	i	11.2	i	-2.07	i	i	?
O=C(CSc1nc2ccccc2c(=O)n1Cc1ccco1)N1CCCCCC1	i	i	2	i	i	nt	?	i
CSc1nc2[nH]c3c(c2c2ncnn12)CCCC3	nt	i	8.1	nt	i	nt	?	i
NC(=O)C1(N2CCCCC2)CCN(CC(=O)Nc2ccccc2Sc2ccccc2)CC1	nt	i	nt	nt	nt	nt	nt	nt
O=C(CCNS(=O)(=O)c1cccc2nsnc12)NCCc1ccccc1	nt	i	i	i	i	i	nt	nt
CCOC(=O)N1CCN(c2ncnc3c2[nH]c2ccc(OC)cc23)CC1	nt	3.5	2.1	nt	i	i	?	i
O=C(Nc1ncnc2c1ncn2C1OC(COC(=O)c2ccccc2)C(F)C1O)c1ccccc1 (stereo not drawn)	i	i	2.6	i	i	i	i	i
COc1cc(NC(=O)c2ccco2)c(OC)cc1NC(=O)CSc1nnc(-c2cccs2)n1C	i	i	6.2	i	i	i	-32	?
COc1ccc(-c2nc(CS(=O)CC(=O)NCCC3=CCCCC3)c(C)o2)cc1 (stereo not drawn)	i	i	i	i	i	i	nt	nt
Clc1cccc(Cl)c1CO/N=C/c1c(-c2ccccc2)nc2n1CCS2	nt	i	nt	nt	nt	nt	nt	nt
Cc1nn2cc(-c3ccc(Cl)cc3)nc2s1	i	i	nt	i	nt	nt	nt	nt
CC(C)[C@H](NC(=O)[C@@H]1CSCN1C(=O)OC(C)(C)C)C(=O)NCC1CCC(C(=O)O)CC1 (stereo partly drawn)	i	i	1.8	i	i	i	i	?
O=C(C1CCN(S(=O)(=O)c2cccc3cccnc23)CC1)N1CCCC1	i	i	i	i	i	i	nt	nt
CCOC(=O)C1CCCN(C(=O)Cc2c(C(=O)O)[nH]c3ccccc23)C1 (stereo not drawn)	nt	i	4.6	i	i	nt	i	i
COc1cc(/C=C/C(=O)CC(=O)/C=C/c2ccc(O)c(OC)c2)ccc1O	nt	i	164	nt	i	i	367	401
CCCc1nc(SCC(=O)N2CCC(Cc3ccccc3)CC2)c2c(=O)n(C)c(=O)n(C)c2n1	i	i	4	i	i	i	i	i
CC(C)N(Cc1nc(-c2ccc(Cl)cc2)no1)C(=O)CCC1CCCC1	i	i	3.39	i	i	i	?	i
COC(=O)c1ccc(C(=O)OC)c(NC(=O)CCC(=O)O)c1	i	i	4.2	i	i	i	i	i
COc1ccc(C2N3CC4(C)CN2CC(C)(C3)C4)cc1OC (stereo not drawn)	nt	-7.5	-3.1	i	i	nt	i	-65
SMILES	Jurkat viability	DAT uptake mod	M1 agonist	HEK293 NFkB inh	M1 antagonist	D1 allo mod	M1 agonist conf	M4 agonist ctr
COc1ccc(OC)c(NC(=O)C2CCCN(S(=O)(=O)c3cccc4cccnc34)C2)c1 (stereo not drawn)	i	i	5	i	i	i	-33	i
CCN(CC)CCN1C(=O)C(=O)/C(=C(/O)c2ccc(OCC(C)C)cc2)C1c1ccncc1 (stereo not drawn)	i	nt	i	i	i	i	nt	nt
CCc1ccc(Cn2nnc(C(=O)NCc3ccccc3OC)c2N)cc1	i	i	2.2	i	i	i	i	i
CCn1c(=O)cc(SCC(=O)N2CCN(c3ccccc3OC)CC2)c2ccccc21	i	i	4.5	i	i	i	?	i
CC(=O)NCC(=O)N(Cc1ccco1)C1(C(=O)NC2CCCCC2)CCCCC1	nt	i	i	i	i	i	nt	nt
COc1cc(S(=O)(=O)N2CCOCC2)ccc1NC(=O)c1cc2c(s1)CCC2	nt	i	i	i	i	nt	nt	nt
CSc1ccc(C2C(C#N)=C(N)Oc3c2ccc(=O)c2c(C)oc(C)c32)cc1 (stereo not drawn)	i	i	7.17	i	i	i	i	i
COc1cc2[nH]c3c(N4CCN(c5ccccn5)CC4)ncnc3c2cc1OC	i	i	8.5	i	i	-4.8	i	i
CC(=O)c1c(COC(=O)c2ccncc2)nc2ccccc2[n+]1[O-]	i	i	i	i	i	i	nt	nt
Cc1sc2ncnc(N3CCN(c4ncccn4)CC3)c2c1C	i	i	2	i	i	i	i	i
O=c1cc(-c2ccccc2)nc(SCc2ccccc2)[nH]1	nt	i	nt	nt	nt	nt	nt	nt
Cc1cc(C)n(-c2ncnc3sc(C)c(C)c23)n1	nt	i	5	nt	i	nt	i	i
O=C(O)Cn1nc(-c2ccc(F)cc2)oc1=O	i	i	i	i	i	i	nt	nt
C=CCn1c(N)c(C(=O)NCc2cccnc2)sc1=S	i	i	i	i	i	i	nt	nt
COc1cc(/C=c2\s/c(=C(/C#N)C(=O)N3CCCC3)n(-c3ccccc3)c2=O)ccc1O	i	i	48	i	i	nt	i	i
Cc1ccc(NC(=O)CS(=O)CC(=O)N(C2CCCC2)C(C)C(=O)NC2CCCCC2)cc1 (stereo not drawn)	nt	i	i	i	i	i	nt	nt
Cc1ccc(Cn2nnc(C(=O)Nc3cccc(C)c3C)c2N)cc1	i	i	7.5	i	i	i	i	i
Cc1ccc2oc(=O)c3cnn(CC(=O)NC4CCC(C)CC4)c3c2c1 (stereo not drawn)	i	i	i	i	i	nt	nt	nt
Cc1cc(C)cc(-n2nnnc2-c2cn(C)nc2C(F)(F)F)c1	nt	i	nt	nt	nt	nt	nt	nt
Cc1ccc(N(C(C)C(=O)N2CCC(C)CC2)S(C)(=O)=O)cc1C (stereo not drawn)	i	i	2.5	i	i	i	i	i
O=c1c2ccccc2c(/C=N/n2cnnc2)c(O)n1-c1ccccc1F	i	i	55	i	i	i	350	698
CCOC(=O)C1CCN(CCC(=O)Nc2ccccc2Cl)CC1	nt	i	nt	nt	nt	nt	nt	nt
Cn1c(=O)c2c(nc(NCCNC(=O)c3ccco3)n2Cc2ccccc2Cl)n(C)c1=O	nt	i	i	i	i	i	nt	nt
